According to publication PMC7511286 (European Journal of Drug Metabolism and Pharmacokinetics, 2020):

What was measured:
[1] = MAD study: safety and tolerability; format: in vivo, human; conditions: for TEAE Hemoglobinuria: subjects having the event: based solely on a positive dip stick test
How it was run: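 Healthy males aged 18–55 took oral tablets. Treatment-emergent AEs were recorded by clinical evaluation. Vital signs (blood pressure, pulse), 12-lead and Holter ECG, physical examination, and urine and plasma laboratory tests were also assessed. AEs of special interest were hematuria and retroperitoneal colicky pain with suspected or confirmed nephrolithiasis. Subjects were hospitalized around dosing.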

[2] = Preliminary two-compartment population pharmacokinetic model on SAD and MAD data; format: in vivo, human
How it was run: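 A two-compartment model with first-order absorption, inter-compartmental transfer and elimination was fitted to plasma concentrations. Data were fasted single-dose and multiple-dose only; fed and pre-dosing data were excluded and MAD outliers kept. Parameters were ka, V1/F, V2/F, CL/F and Q/F, with k10, k12 and k21 derived from clearance/volume. Values below LLOQ (0.1 μg/ml) were left-censored. No covariate testing.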

[3] = base model, inter-individual variability

COc1cccc(-c2ccc(NC(=O)C3=C(C(=O)O)CCC3)c(F)c2)c1 [IMU-838, vidofludimus calcium]
TEAEs Gastrointestinal disorders Total: subjects having the event ([1]; 40 mg, n = 12): 1 (8.3) N (%) | TEAEs General disorders and administration site conditions Total: number of events ([1]; 40 mg, n = 12): 3 | TEAEs General disorders and administration site conditions Total: subjects having the event ([1]; 40 mg, n = 12): 3 (25.0) N (%) | TEAEs Injury, poisoning and procedural complications total: number of events ([1]; 40 mg, n = 12): 1 | TEAEs Investigations Total: number of events ([1]; 40 mg, n = 12): 1 | TEAEs Investigations Total: subjects having the event ([1]; 40 mg, n = 12): 1 (8.3) N (%) | TEAEs Nervous system disorders Total: number of events ([1]; 40 mg, n = 12): 2 | TEAEs Nervous system disorders Total: subjects having the event ([1]; 40 mg, n = 12): 1 (8.3) N (%) | TEAEs Psychiatric disorders Total: number of events ([1]; 40 mg, n = 12): 1 | TEAEs Psychiatric disorders Total: subjects having the event ([1]; 40 mg, n = 12): 1 (8.3) N (%) | TEAEs Renal and urinary disorders Total: number of events ([1]; 40 mg, n = 12): 2 | TEAEs Renal and urinary disorders Total: subjects having the event ([1]; 40 mg, n = 12): 2 (16.7) N (%) | TEAEs Respiratory, thoracic and mediastinal disorders Total: number of events ([1]; 40 mg, n = 12): 1 | TEAEs Total: number of events ([1]; 40 mg, n = 12): 12 | TEAEs Total: subjects having the event ([1]; 40 mg, n = 12): 6 (50.0) N (%) | TEAE Hemoglobinuria: subjects having the event ([1]; 40 mg, n = 12): 2 (16.7) N (%) | number of drug-related TEAEs ([1]; 50 mg once daily): 16 | TEAE Abdominal pain upper: number of events ([1]; 50 mg, n = 16): 2 | TEAE Abdominal pain upper: subjects having the event ([1]; 50 mg, n = 16): 1 (6.3) N (%) | TEAE Dyspepsia: subjects having the event ([1]; 50 mg, n = 16): 1 (6.3) N (%) | TEAE Dysuria: subjects having the event ([1]; 50 mg, n = 16): 1 (6.3) N (%) | TEAE Epistaxis: subjects having the event ([1]; 50 mg, n = 16): 1 (6.3) N (%) | TEAE Flank pain: number of events ([1]; 50 mg, n = 16): 1 | TEAE Flank pain: subjects having the event ([1]; 50 mg, n = 16): 1 (6.3) N (%) | TEAE Headache: subjects having the event ([1]; 50 mg, n = 16): 3 (18.8) N (%) | TEAE Hematuria: subjects having the event ([1]; 50 mg, n = 16): 1 (6.3) N (%) | TEAE Lipase increased: number of events ([1]; 50 mg, n = 16): 1 | TEAE Lipase increased: subjects having the event ([1]; 50 mg, n = 16): 1 (6.3) N (%) | TEAE Nasopharyngitis: subjects having the event ([1]; 50 mg, n = 16): 4 (25.0) N (%) | TEAE Tenderness: subjects having the event ([1]; 50 mg, n = 16): 1 (6.3) N (%) | TEAEs Gastrointestinal disorders Total: number of events ([1]; 50 mg, n = 16): 3 | TEAEs Gastrointestinal disorders Total: subjects having the event ([1]; 50 mg, n = 16): 2 (12.5) N (%) | TEAEs General disorders and administration site conditions Total: number of events ([1]; 50 mg, n = 16): 1 | TEAEs General disorders and administration site conditions Total: subjects having the event ([1]; 50 mg, n = 16): 1 (6.3) N (%) | TEAEs Infections and infestations Total: number of events ([1]; 50 mg, n = 16): 4 | TEAEs Infections and infestations Total: subjects having the event ([1]; 50 mg, n = 16): 4 (25.0) N (%) | TEAEs Investigations Total: number of events ([1]; 50 mg, n = 16): 1 | TEAEs Investigations Total: subjects having the event ([1]; 50 mg, n = 16): 1 (6.3) N (%) | TEAEs Musculoskeletal and connective tissue disorders Total: number of events ([1]; 50 mg, n = 16): 1 | TEAEs Musculoskeletal and connective tissue disorders Total: subjects having the event ([1]; 50 mg, n = 16): 1 (6.3) N (%) | TEAEs Nervous system disorders Total: number of events ([1]; 50 mg, n = 16): 3 | TEAEs Nervous system disorders Total: subjects having the event ([1]; 50 mg, n = 16): 3 (18.8) N (%) | TEAEs Renal and urinary disorders Total: number of events ([1]; 50 mg, n = 16): 8 | TEAEs Renal and urinary disorders Total: subjects having the event ([1]; 50 mg, n = 16): 6 (37.5) N (%) | TEAEs Respiratory, thoracic and mediastinal disorders Total: number of events ([1]; 50 mg, n = 16): 1 | TEAEs Total: number of events ([1]; 50 mg, n = 16): 22 | TEAEs Total: subjects having the event ([1]; 50 mg, n = 16): 10 (62.5) N (%) | TEAE Hemoglobinuria: subjects having the event ([1]; 50 mg, n = 16): 5 (31.3) N (%) | tolerability ([1]; 30–50 mg once daily over 14 consecutive days): well tolerated | deaths or serious AEs ([1]; single and multiple doses (SAD and MAD)): no deaths or serious AEs | overall number of drug-related TEAEs ([1]; whole MAD study, 52 subjects including placebo): 53 | overall number of TEAEs ([1]; whole MAD study, 52 subjects including placebo, mild or moderate intensity): 79 | Correlation coefficient IIV CL/F and IIV V1/F ([2]; base model): 0.387 | Exponential residual error ([2]; base model): 41.6 %CV | V1/F (volume in central compartment), population estimate ([2]; base model): 2.98 L | V2/F (volume in peripheral compartment), population estimate ([2]; base model): 6.31 L | ka (absorption rate), population estimate ([2]; base model): 0.15 h⁻¹ | CL/F (apparent total clearance), population estimate ([2]; base model, fasted SAD and MAD data without pre-dosing): 4.47 mL/min | k12 (inter-compartmental rate constant) ([2]; base model, derived, Eq. 2): 0.124 h⁻¹ | k21 (inter-compartmental rate constant) ([2]; base model, derived, Eq. 3): 0.0584 h⁻¹ | IIV on CL/F [2, 3]: 20.8 %CV | IIV on V1/F [2, 3]: 49.4 %CV | half-life ([2]; human, plasma, oral): 2.76 h | half-life ([2]; male, human, plasma, oral): 33.1 h | k el ([2]; male, human, plasma, oral): 2.5e-05 s⁻¹
